Consider five compounds from ChEMBL document CHEMBL1811876 (J Med Chem, 2011).

Each structure is given as a SMILES string. Activity calls are given as the source filed them.

Data set [1] can be described thus: Upregulation of CDT1 expression in human CL1-5 cells by cDNA microarray. In kind it is functional, cell-based.
A short description of data set [2]: Upregulation of Cdt1 expression in human CL1-5 cells at 0.01 ug/mL by RT-PCR analysis after 24 to 48 hrs. In kind it is functional, cell-based.
Data set [3] can be described thus: (§1) Upregulation of Cdt1 expression in human CL1-5 cells at 0.01 ug/mL by RT-PCR analysis after 24 to 48 hrs by Western blot. In kind it is functional, cell-based. The method in brief:
(§2)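 CL1-5 cells were exposed to the test agent for 24 and 48 h. Cdt1 and CDC6 protein levels were then assessed by Western blot.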

A further data set deals with KB. Nature of the data set: Anticancer activity against human KB cells after 72 hrs by sulforhodamine B assay. In kind it is functional. (In general: The SRB assay estimates cell density from bound dye.)
Data set [4] in a line: as §1. In kind it is functional, cell-based. The method in brief: as §2
The source holds these as a separate data set.

Another data set has as its system DU-145. Nature of the data set: Anticancer activity against human DU145 cells after 72 hrs by sulforhodamine B assay. In kind it is functional. The note with it: DU-145, 72 h.
In the next data set the test system is A549. Nature of the data set: Anticancer activity against human A549 cells after 72 hrs by sulforhodamine B assay. In kind it is functional. As to conditions: A549, 72 h.
Data set [5] is described as follows: Upregulation of CDC6 expression in human CL1-5 cells by cDNA microarray. In kind it is functional, cell-based. As to conditions: TDE = time-dependent effect.
Data set [6] in a line: Upregulation of CDC6 expression in human CL1-5 cells at 0.01 ug/mL by RT-PCR analysis after 24 to 48 hrs. In kind it is functional, cell-based.
Data set [7] can be described thus: Anticancer activity against human KBVIN cells after 72 hrs by sulforhodamine B assay. In kind it is functional.
Data set [8] relates to HT-29. As to the kind of experiment: Anticancer activity against human HT-29 cells xenografted in athymic nude mouse assessed as median time to end point at 20 mg/kg, iv qd for 29 days. In kind it is functional. The method in brief:
(§3)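 Male athymic nude mice carrying human HT-29 colorectal adenocarcinoma xenografts, with a vehicle-treated control group. Dosing was 20 mg/kg given either i.v. once daily (qd) to the end of the study or i.v./i.p. twice daily (bid) to the end. Read-outs were median time to endpoint (TTE), maximum group body weight loss and treatment-related deaths. Significance threshold was P < 0.05.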
For orientation: A xenograft is tissue or cells of one species grown in another, often human tumour cells in immunodeficient mice.

Data set [9] concerns HT-29. Nature of the data set: Anticancer activity against human HT-29 cells xenografted in athymic nude mouse assessed as median time to end point at 20 mg/kg, iv bid for 29 days. In kind it is functional. The method in brief: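 Male athymic nude mice bearing HT-29 human colorectal adenocarcinoma xenografts. Drug dosed i.v./i.p. at 20 mg/kg twice daily (bid) to end of study. A vehicle-treated group served as control. The read-out was median time to endpoint (TTE) per group, with maximum group body weight loss and treatment-related deaths tracked. Significance was judged at P < 0.05.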

Data set [10] concerns HT-29. Nature of the data set: Anticancer activity against human HT-29 cells xenografted in athymic nude mouse assessed as median time to end point at 20 mg/kg, ip bid for 29 days. In kind it is functional. The note with it: route intraperitoneal. The method in brief: as §3
A short description of data set [11]: Toxicity against athymic nude mouse xenografted with human HT-29 cells assessed as mortality at 20 mg/kg, iv qd measured on day 12. In kind it is organism-based. Also on record: dose 20 mg/kg, route intravenous. As to conditions: in vivo, read-out: Activity. The method in brief: as §3
A short description of data set [12]: Toxicity against athymic nude mouse xenografted with human HT-29 cells assessed as mortality at 20 mg/kg, iv bid measured on day 19. As to conditions: in vivo, read-out: Activity. Further details: dose 20 mg/kg, route intravenous. In kind it is organism-based. The method in brief: as §3
In the next data set the test system is HCT-8. As to the kind of experiment: Anticancer activity against human HCT8 cells after 72 hrs by sulforhodamine B assay. In kind it is functional. As to conditions: HCT-8, 72 h.
For the next data set, the system named is HUVEC. As to the kind of experiment: Toxicity against HUVEC. In kind it is cell-based. The note with it: human.

For the compound `COc1ccc2c3c(c4cc(OC)c(OC)cc4c2c1)C[C@H]1CCCN1C3` [(-)-ANTOFINE], the Activity entry in data set [1] is “Dose-dependent effect”; in data set [5] it was “tde”. Further, the outcome in [2], in data set [3], in data set [4] and in [6] was Active. The figures for the GI50 in the data set on KB, with DU-145 and with A549 were 36 nM, 25 nM and 22 nM, respectively.

For `COc1ccc2c3c(c4cc(OC)c(OC)cc4c2c1)C[C@H]1CCCCCN1C3`, the outcome in data set [2], in data set [3], in data set [4] and in [6] was inactive. For the same compound, in the data set with KB, growth was halved (GI50) at 102 nM.

With `COc1ccc2c3c(c4cc(OC)c(OC)cc4c2c1)C[C@@H]1CCN(CC(C)C)CN1C3`, the GI50 (usually the concentration that inhibits growth by half) amounted to 7320 nM in data set [7], 1450 nM with KB, 1660 nM in the data set with DU-145 and 5110 nM with A549.

With `COc1ccc2c3c(c4cc(OC)c(OC)cc4c2c1)C[C@H]1COCCN1C3`, the result in data set [2], in [3], in [4] and in data set [6] was inactive. Further, the values for the Time in the data set with HT-29 [8], with HT-29 [9] and with HT-29 [10] were 21.3 days, 20.9 days and 20.9 days, respectively. Also, the GI50 was 37 nM in the data set on KB; 67 nM in the data set with DU-145; 23 nM in the data set on A549; 9 nM in the data set with HCT-8; 320 nM in the data set with HUVEC. Also, the mortality was 1.1% in data set [11] and 7.2% in data set [12].

Consider `COc1ccc2c3c(c4cc(OC)c(OC)cc4c2c1)C[C@@H]1CN(CC2CC2)CCN1C3`, for which the GI50 in data set [7] is 13400 nM; in the data set with KB it was over 20000 nM; in the data set on DU-145 it was over 20000 nM; in the data set on A549, over 20000 nM.
